Measurements from different studies.
Protocols differ between the studies behind these lines.
Read-out: binding
ABL1 non-phosphorylated: Tyrosine-protein kinase ABL1, non-phosphorylated (ABL1, Homo sapiens, UniProt P00519)

Compound | target | technique | pH | setting | Kd
O=C1Nc2ccccc2C1=O | Parkinson disease protein 7 (PARK7, Homo sapiens, UniProt Q99497) | SPR |  |  | 2 µM
O=C(O)c1cc(O)c2c(c1)C(=O)c1cccc(O)c1C2=O | Oxysterols receptor LXR-alpha (NR1H3, Homo sapiens, UniProt Q13133) | SPR |  |  | 46.7 µM
Cc1ccc(NC(=O)c2ccc(CN3CCS(=N)(=O)CC3)cc2)cc1Nc1nccc(-c2cccnc2)n1 | ABL1 non-phosphorylated | competition with immobilised ligand |  |  | 0.079 µM
NS(=O)(=O)C(F)(F)F | Carbonic anhydrase 1 (CA1, Homo sapiens, UniProt P00915) | ITC | pH 6 |  | 0.164 µM
O=c1cccccc1O | Carbonic anhydrase 2 (CA2, Homo sapiens, UniProt P00918) | ITC |  |  | 1680 µM
Cc1cnc(-c2ccc(-c3ccc(NC(=O)Nc4c(F)cc(F)cc4F)cc3F)c3c2C(=O)NC3)[nH]1 | Dual specificity mitogen-activated protein kinase kinase 6 (MAP2K6, Homo sapiens, UniProt P52564) | competition with immobilised ligand |  |  | 0.012 µM
N#CC1(c2ccc(NC(=O)c3cccnc3NCc3ccncc3)cc2)CCCC1 | AMP-activated protein kinase (AMPK) alpha-1/beta-1/gamma-1 (PRKAG1/PRKAA1/PRKAB1, Homo sapiens, UniProt P54619+Q13131+Q9Y478) | SPR |  |  | 2.49 µM
Cc1cc2nc3c(=O)[nH]c(=O)nc-3n(C[C@H](O)[C@H](O)[C@H](O)COP(=O)(O)OP(=O)(O)OC[C@H]3O[C@@H](n4cnc5c(N)ncnc54)[C@H](O)[C@@H]3O)c2cc1C | Cytotoxic granule associated RNA binding protein TIA1 (TIA1, Homo sapiens, UniProt P31483) |  |  | lysate | 0.038 µM
CC#CC(=O)N1CC[C@@H](n2cc(-c3ccc(Oc4c(F)cccc4F)cc3)c3c(N)n[nH]c(=O)c32)C1 | Receptor tyrosine-protein kinase erbB-2 (ERBB2, Homo sapiens, UniProt P04626) | competition with immobilised ligand |  |  | > 3 µM
Cc1cc(Nc2cc3ncccc3c(N[C@@H]3C[C@H]4CC[C@@H](C3)N4CCC#N)n2)n[nH]1 | STE20-like serine/threonine-protein kinase (SLK, Homo sapiens, UniProt Q9H2G2) | competition with immobilised ligand |  |  | 0.11 µM
FC(F)(F)c1n[nH]cc1-c1nc2ccc3[nH]ncc3c2c2c1CCCC2 | ABL1 non-phosphorylated | competition with immobilised ligand |  |  | 5.8 µM
